Screens: PubChem BioAssay, Broad Institute
ERp5 block – blocks human ERp5 reductase activity on insulin. Q15084. ERp5 insulin aggregation, absorbance 650 nm, 90 min. inhibition, % at 9.99 µM. 0.05% of 350,000 active. AID 651711;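 active = mean replicate inhibition above about 25%, with every replicate also reaching it, limit read from the data, passing the limit was not always enough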
MLL AF4-AF9 inh – MLL-AF4/AF9 protein interaction inhibition | AlphaScreen, biotin-AF4 peptide binding to FLAG-AF9 | inhibition, % at 10 µM | 0.47% of 350,000 active | AID 651704;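 active = every replicate reaching a set inhibition limit, whatever the replicate mean, cut at about 25% in these data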;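 also: 0% = plate neutral control median and 100% = total signal loss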
FN deposit inh – fibronectin deposition inhibition | inhibition, % at 12.6 µM | AH1F fibroblasts, Alexa488-fibronectin deposition fluorescence, overnight | 0.086% of 350,000 active;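 active = mean inhibition across replicates of 30% or more, regardless of how many single replicates reach that level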;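 also: positive control wells lacked labelled fibronectin entirely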
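Assay system: AH1F fibroblast monolayer, labelled fibronectin deposition. Amount: 10000 cells per well. Also added: labelled fibronectin 24 nM. Compound: single-point pinned compound. Incubation: cell attachment 1 h, compound and FN exposure overnight. Detection: fluorescence after three HBSS washes, excitation 485 nm, emission 525 nm. Read-out: inhibition of fibronectin deposition signal.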
SIRT5 inh – inhibitors of human sirtuin-5 desuccinylase. Q9NXA8. Purified SirT5, succinyl-peptide AMC, trypsin-coupled fluorescence. inhibition, % at 15 µM. 1.1% of 330,000 active. AID 652115; in the data active = inhibition above about 15%
PDI inh – PDI (human) enzyme inhibition | AID 588391 | 0.052% of 350,000 active | PDI insulin aggregation turbidity, A650, 90 min | inhibition, % at 10 µM;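 active = mean inhibition across replicates of 30% or more, whatever share of single replicates reach that level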
Target sequence (P07237 whole entry, looked up): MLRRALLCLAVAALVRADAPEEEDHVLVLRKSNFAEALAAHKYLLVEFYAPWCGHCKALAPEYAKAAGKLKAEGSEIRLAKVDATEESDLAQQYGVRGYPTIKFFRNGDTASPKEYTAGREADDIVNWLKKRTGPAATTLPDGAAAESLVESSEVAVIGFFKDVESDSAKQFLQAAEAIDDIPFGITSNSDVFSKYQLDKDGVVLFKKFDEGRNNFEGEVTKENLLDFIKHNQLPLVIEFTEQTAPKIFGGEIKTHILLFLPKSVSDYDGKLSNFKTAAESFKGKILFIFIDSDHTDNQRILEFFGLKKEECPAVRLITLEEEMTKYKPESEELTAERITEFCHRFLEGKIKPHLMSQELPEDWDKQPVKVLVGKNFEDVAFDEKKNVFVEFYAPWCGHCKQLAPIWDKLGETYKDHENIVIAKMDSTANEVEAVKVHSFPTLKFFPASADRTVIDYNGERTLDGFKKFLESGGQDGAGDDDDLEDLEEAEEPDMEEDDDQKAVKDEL
* marks the source's active call; other numbers are inactive results; u = inconclusive; x = no result given; ! = not active in a repeat. Compounds with a hit are over-represented: about 1.3% of the library has one in this group of screens.

SMILES	ERp5 block	MLL AF4-AF9 inh	FN deposit inh	SIRT5 inh	PDI inh
O=c1c(O)cccc2cc(O)c(O)c(O)c12	3.5	1.3	-0.8	32.8*	-2.9
COc1ccc(S(=O)(=O)N2CCOC23CCN(S(C)(=O)=O)CC3)cc1	2.5	2.2	0.4	1.2	-2.9
Cc1ccc(-c2ccc(SCC(=O)N3CCN(c4ccccc4)CC3)nn2)cc1	x	x	-1.1	x	-24.5
O=C(COc1ccc(Cl)cc1Cl)Nc1ccc(CN2CCCCC2)cc1	0.6	5.9	x	111.8*	7.8
N#C/C(=C\c1ccc(OC(F)F)cc1)C(=O)N1CCCCC1	0.2	8.0	-2.3	-3.6	0.5
COc1cccc(CN2CC3(C2)CN(C(=O)C2CC2)[C@@H](CO)c2c3c3ccc(OC)cc3n2C)c1	x	26.4*	x	x	x
C[C@@H]1CCCCO[C@H](CN(C)C(=O)Nc2cccc3ccccc23)[C@@H](C)CN([C@@H](C)CO)C(=O)c2cc(NS(=O)(=O)c3ccccc3)ccc2O1	8.4	1.9	-2.9	15.2*	x
COc1cc(C(=O)NCC2(N(C)C)CCCCC2)ccc1OCc1ccccc1	-0.7	2.4	-0.1	64.7*	-10.6
COCCOC(=O)N1C(=O)[C@@]2(c3ccccc31)[C@H](C(=O)N1CCN(c3ncccn3)CC1)[C@H]1C(=O)O[C@H](c3ccccc3)[C@H](c3ccccc3)N1[C@@H]2c1ccc(O)cc1	-1.2	0.8	x	5.8	x
CCCCn1c(SCC(=O)Nc2nccs2)nc2ccccc2c1=O	x	x	3.8	x	-1.2
O=C(NCc1ccc(F)cc1)C1CC(=O)N(C2CCCCC2)C1 (stereo unspecified)	0.4	-2.0	8.6	31.2*	3.8
O=C(C1CCC(CNc2c(N3CCCCC3)c(=O)c2=O)CC1)N1CCCCC1 (stereo unspecified)	3.3	-15.8	-6.4	x	-6.8
COC(=O)C1(C(=O)OC)C(C(=O)c2ccccc2)C1c1ccccc1 (stereo unspecified)	-1.5	-1.5	-6.2	0.3	7.8
COc1ccc(S(=O)(=O)N(C)C[C@H]2OCCCC[C@H](C)Oc3ccc(NS(=O)(=O)c4ccc(Cl)cc4)cc3C(=O)N([C@@H](C)CO)C[C@@H]2C)cc1	0.3	-0.3	-12.2	x	x
Cc1ccc(C(C[N+](=O)[O-])c2c(C)[nH]n(-c3ccccc3)c2=O)cc1 (stereo unspecified)	0.3	-0.5	6.3	26.0*	-2.0
COc1ccc2cc(CCNC(=O)C(C)C)c(=O)[nH]c2c1	-7.6	31.1*	-1.1	-0.9	-3.7
C[C@H]1CN([C@@H](C)CO)C(=O)Cc2cc(N(C)C)ccc2O[C@H]1CN(C)Cc1ccc(Cl)c(Cl)c1	x	x	3.4	x	x
O=C(COC(=O)c1ccc2c(c1)C(=O)N(c1cccc3ncccc13)C2=O)c1ccc(Cl)cc1	3.9	-2.0	-6.4	-1.9	-1.2
CC(C)CCOc1ccc(C(=O)O)cc1	x	x	x	x	-10.0
CC(C)(C)N(Cc1ccccc1)C(=O)c1ccc(Br)o1	3.1	-5.4	-9.6	19.4*	2.5
O=C(O)c1ccccc1C(=O)Nc1ccccn1	x	x	1.4	x	-3.3
Cc1ccc(Cc2c(-c3ccc(Br)cc3)nc3cc(C)ccn23)cc1	1.8	2.8	10.4	27.6*	-1.2
O=C(CC1SC(=O)N(c2ccccc2)C1=O)Nc1ccc(Br)cc1 (stereo unspecified)	2.2	-1.3	-6.1	-4.0	-0.7
Cc1cccc(NS(=O)(=O)c2c(C)nc3scc(C)n3c2=O)c1	0.4	0.1	-3.6	-0.8	7.4
CCCn1c2ccccc2c2nnc(SCCN3CCOCC3)nc21	2.9	-0.4	8.5	18.9*	-5.7
SMILES	ERp5 block	MLL AF4-AF9 inh	FN deposit inh	SIRT5 inh	PDI inh
O=C(NC1CCCC1)C1c2ccccc2OCC(=O)N1Cc1ccccn1 (stereo unspecified)	-6.8	-1.2	2.6	-3.9	x
COc1ccc(S(=O)(=O)N2CCOC23CCN(S(=O)(=O)c2ccccc2)CC3)cc1	4.8	-6.8	0.1	26.8*	-6.2
COc1ccc(S(=O)(=O)N(C)C[C@H]2OCCCC[C@@H](C)Oc3ccc(NS(=O)(=O)c4ccc(C)cc4)cc3C(=O)N([C@H](C)CO)C[C@@H]2C)cc1	-10.8	-0.7	x	5.3	x
Cc1cccc(OCCCC(=O)Nc2ccc(S(=O)(=O)Nc3onc(C)c3C)cc2)c1	x	x	x	x	-3.6
CCS(=O)(=O)c1ccc(N=Nc2ccc(O)c3ncccc23)c(OC)c1	0.4	u	8.3	-6.5	-4.5
COc1ccc(S(=O)(=O)Nc2ccc3c(c2)C(=O)N([C@@H](C)CO)C[C@H](C)[C@H](CN(C)S(=O)(=O)c2cccs2)OCCCC[C@H](C)O3)cc1	1.4	2.1	8.0	15.3*	x
Cc1cccc(S(=O)(=O)N2CCCCN3[C@@H](CO)[C@H](c4ccc(-c5ccccc5)cc4)[C@@H]3C2)c1	-3.8	-1.5	x	22.4*	x
CCOc1ccc2c(c1)C(=O)c1cc(OCC(=O)O)ccc1-2	0.3	-10.3	-0.6	0.0	-2.2
COc1ccc(S(=O)(=O)N(C)C[C@H]2OCCCC[C@H](C)Oc3ccc(NS(=O)(=O)c4ccc(C)cc4)cc3C(=O)N([C@H](C)CO)C[C@H]2C)cc1	0.6	-1.3	x	28.6*	x
CCc1nc2ccc(C(=O)N(CC)CCN(C)C)cn2c1N(CC)C(=O)NCCc1ccccc1	-0.3	1.7	-2.8	28.6*	-2.1
Cc1ccc(-c2ccc([C@H]3[C@@H](CO)N4CCCCN(S(=O)(=O)c5cccc(C)c5)C[C@@H]34)cc2)cc1	-0.9	-6.3	x	-3.1	x
Cc1ccccc1NC(=O)CSc1nnc(-c2ccccc2)n1-c1ccccc1	x	x	x	x	3.5
CCC1CCCCN1Cc1c(O)ccc2c(=O)c(-c3ccccc3OC)coc12 (stereo unspecified)	2.6	29.1*	-4.5	-17.3	-5.8
COC(=O)[C@H](Cc1c[nH]c2ccccc12)NC(=O)NCc1ccc(OC)c(OC)c1	4.7	0.5	0.0	30.0*	1.1
COCC(=O)Nc1ccc2c(c1)C(=O)N(C)[C@@H]1CC[C@@H](CC(=O)NCc3ccccc3Cl)O[C@H]1CO2	x	x	37.9*	x	x
C(=N/Nc1nccs1)/c1cccnc1	3.8	-0.4	2.4	19.2*	4.0
C[C@@H]1CN([C@@H](C)CO)C(=O)c2cc(NC(=O)Nc3ccc(F)cc3)ccc2O[C@@H]1CN(C)S(=O)(=O)c1ccc(Cl)cc1	-0.9	-0.3	11.9	19.0*	x
CC(=O)Nc1nc2nc(-c3ccccc3)cc(-c3ccccc3)n2n1	x	x	9.1	x	0.4
CCOC(=O)N/N=C\c1ccc(OC(=O)c2ccc3c(c2)OCO3)cc1	3.4	-2.5	x	-1.2	1.6
